Measured values: ChEMBL document CHEMBL4316598, “Synthesis, antiproliferative and apoptosis induction potential activities of novel bis(indolyl)hydrazide-hydrazone derivatives” (Bioorg Med Chem, 2019)
pIC50: −log10 of the molar value. The source made the active and inactive calls. The calls are words filed in the database; no cut-off is given here.

Assays:
[1] = test system: MCF7; test: Induction of apoptosis in human MCF7 cells assessed as viable cells at 1 uM after 8 hrs by annexin-V FITC/propidium iodide staining based flow cytometric analysis relative to control; format: functional; settings: MCF7, 8 h, read-out: Activity
Method in brief: (§1)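 Cells were grown in DMEM with 10% heat-inactivated FBS at 37 °C and 5% CO₂, then plated at 500,000 cells/well in 24-well plates. They were treated from a DMSO stock (DMSO ≤0.1%) for 8, 12 or 16 h. After a PBS wash, cells were resuspended in binding buffer (10 mM HEPES pH 7.4, 2.5 mM CaCl₂, 140 mM NaCl, 0.1% BSA), stained 40 min with FITC-annexin V, then with PI, and run on the flow cytometer immediately. Values are the mean of three independent experiments.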

[2] = target: Tyrosine-protein kinase ABL1 (Homo sapiens) (UniProt P00519); test: Inhibition of ABL phosphorylation (unknown origin) at 50 uM after 5 to 60 mins by bioluminescence assay
Tyrosine-protein kinase ABL1 (Homo sapiens), sequence (P00519 whole entry): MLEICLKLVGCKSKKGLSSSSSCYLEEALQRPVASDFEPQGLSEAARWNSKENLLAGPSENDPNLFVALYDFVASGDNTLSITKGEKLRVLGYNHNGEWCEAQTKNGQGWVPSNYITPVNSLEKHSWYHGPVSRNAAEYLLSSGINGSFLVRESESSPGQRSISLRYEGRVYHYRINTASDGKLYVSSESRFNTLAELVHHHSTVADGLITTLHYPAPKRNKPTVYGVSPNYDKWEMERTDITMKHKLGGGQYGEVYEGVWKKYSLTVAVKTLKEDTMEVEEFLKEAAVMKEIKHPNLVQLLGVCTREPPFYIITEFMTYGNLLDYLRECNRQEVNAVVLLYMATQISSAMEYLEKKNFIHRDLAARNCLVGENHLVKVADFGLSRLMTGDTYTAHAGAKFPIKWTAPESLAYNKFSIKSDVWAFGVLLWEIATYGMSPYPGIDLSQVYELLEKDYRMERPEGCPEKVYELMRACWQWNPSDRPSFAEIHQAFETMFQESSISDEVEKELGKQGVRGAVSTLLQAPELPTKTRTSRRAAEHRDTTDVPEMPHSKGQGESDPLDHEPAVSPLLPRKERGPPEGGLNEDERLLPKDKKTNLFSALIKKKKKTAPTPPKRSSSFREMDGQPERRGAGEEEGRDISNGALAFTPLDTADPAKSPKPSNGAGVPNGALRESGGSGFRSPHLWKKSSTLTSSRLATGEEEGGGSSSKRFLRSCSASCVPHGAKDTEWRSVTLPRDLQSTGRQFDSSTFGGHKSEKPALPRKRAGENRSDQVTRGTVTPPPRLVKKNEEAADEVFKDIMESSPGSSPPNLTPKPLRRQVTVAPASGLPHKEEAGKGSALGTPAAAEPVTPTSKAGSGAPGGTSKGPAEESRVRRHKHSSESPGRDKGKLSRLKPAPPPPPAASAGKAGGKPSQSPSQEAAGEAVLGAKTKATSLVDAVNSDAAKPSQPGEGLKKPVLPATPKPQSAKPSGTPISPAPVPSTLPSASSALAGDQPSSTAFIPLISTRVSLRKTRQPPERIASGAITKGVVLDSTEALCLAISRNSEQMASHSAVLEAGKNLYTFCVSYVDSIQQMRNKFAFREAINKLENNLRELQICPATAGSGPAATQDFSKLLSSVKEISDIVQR
Method in brief: (§2)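 Kinase activity measured with compound at 1, 5, 10 and 50 μM, using a Kinase Reaction Rate Kit. Phosphorylation was followed by bioluminescent monitoring of ATP consumption, with light read at 5 min and 1 h. Staurosporine served as positive control. Data given as % kinase inhibition (% of control activity), from two separate experiments.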

[3] = test system: MCF7; test: Induction of apoptosis in human MCF7 cells assessed as up-regulation of acetylated p53 level at 5 uM after 24 hrs by sandwich ELISA; format: functional, cell-based
Method in brief: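 Cells were treated at 5 µM for 12, 24 and 48 h. Lysis was in ice-cold lysis buffer with 1 mM PMSF (5 min on ice), followed by three freeze-thaw cycles and a 10 min spin at 4 °C. Acetylated and total p53 were measured in the supernatant by kit sandwich ELISA, read at 450 nm. The control index is sample absorbance divided by that of untreated cells at the same time. Values are mean ± SD of triplicate experiments.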

[4] = test system: HeLa; test: Induction of apoptosis in human HeLa cells assessed as viable cells at 1 uM after 8 hrs by annexin-V FITC/propidium iodide staining based flow cytometric analysis relative to control; format: functional; settings: read-out: Activity; method in brief: as §1
[5] = test system: HeLa; test: Induction of apoptosis in human HeLa cells assessed as increase in Mcl-1 short level at 1 to 3 uM after 24 hrs by Western blot analysis; format: functional, cell-based
Method in brief: (§3)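 Cells were treated at 1, 3 and 5 µM for 24 h at 37 °C. Lysis was in ice-cold Triton X-100 buffer with protease and phosphatase inhibitors; nuclear proteins were extracted separately. Protein was quantified by BCA. Lysates were separated by electrophoresis, transferred to nitrocellulose and blocked in non-fat milk for 1 h. Primary antibody was applied overnight at 4 °C and secondary for 1 h at 28 °C. Detection was by enhanced chemiluminescence.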

[6] = test system: MCF7; test: Induction of apoptosis in human MCF7 cells assessed as late apoptotic cells at 1 uM after 16 hrs by annexin-V FITC/propidium iodide staining based flow cytometric analysis relative to control; format: functional; method in brief: as §1
[7] = test system: HeLa; test: Induction of apoptosis in human HeLa cells assessed as effect on Mcl-1 long level at 1 to 3 uM after 24 hrs by Western blot analysis; format: functional, cell-based; method in brief: as §3
[8] = test system: MCF7; test: Induction of apoptosis in human MCF7 cells assessed as increase in Mcl-1 short level at 1 to 3 uM after 24 hrs by Western blot analysis; format: functional, cell-based; method in brief: as §3
[9] = test system: HeLa; test: Induction of caspase-dependent apoptosis in human HeLa cells assessed as activation of caspase-9 at 1 to 3 uM after 24 hrs by Western blot analysis; format: functional, cell-based; method in brief: as §3
[10] = test system: HeLa; test: Induction of apoptosis in human HeLa cells assessed as change in Bcl-2 level at 1 to 3 uM after 24 hrs by Western blot analysis; format: functional, cell-based
Method in brief: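 Western blot: HeLa cells treated 24 h at 37 °C, lysed on ice, protein quantified by BCA. Proteins separated by electrophoresis, transferred to nitrocellulose, blocked 1 h in non-fat milk. Primary antibody (Bcl2) applied overnight at 4 °C, secondary 1 h at 28 °C, detected by enhanced chemiluminescence.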

[11] = test system: MCF7; test: Induction of apoptosis in human MCF7 cells assessed as change in Bid level at 1 to 3 uM after 24 hrs by Western blot analysis; format: functional, cell-based; method in brief: as §3
[12] = test system: HeLa; test: Effect on mitochondrial membrane potential in human HeLa cells assessed as shift change at 5 uM measured over 4 hrs by Rhodamine 123 dye-based fluorescence assay; format: functional, cell-based
Method in brief: (§4)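 Mitochondrial potential: HeLa or MCF-7 cells treated with 5 µM (final) for 1, 2, 4 and 8 h. Rhodamine 123 added, cells incubated 30 min at 37 °C, washed with PBS, and analysed by flow cytometry. Fluorescence histogram shift is compared with control.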

[13] = test system: HeLa; test: Induction of apoptosis in human HeLa cells assessed as late apoptotic cells at 1 uM after 12 hrs by annexin-V FITC/propidium iodide staining based flow cytometric analysis relative to control; format: functional; method in brief: as §1
[14] = test system: MCF7; test: Induction of apoptosis in human MCF7 cells assessed as late apoptotic cells at 1 uM after 12 hrs by annexin-V FITC/propidium iodide staining based flow cytometric analysis relative to control; format: functional; method in brief: as §1
[15] = test system: MCF7; test: Induction of caspase-dependent apoptosis in human MCF7 cells assessed as activation of caspase-9 at 1 to 3 uM after 24 hrs by Western blot analysis; format: functional, cell-based; method in brief: as §3
[16] = test system: MCF7; test: Induction of apoptosis in human MCF7 cells assessed as viable cells at 1 uM after 12 hrs by annexin-V FITC/propidium iodide staining based flow cytometric analysis relative to control; format: functional; settings: MCF7, 12 h, read-out: Activity; method in brief: as §1
[17] = test system: MCF7; test: Effect on mitochondrial membrane potential in human MCF7 cells assessed as shift change at 5 uM after 2 hrs by Rhodamine 123 dye-based fluorescence assay; format: functional, cell-based; method in brief: as §4
[18] = test system: HeLa; test: Induction of apoptosis in human HeLa cells assessed as necrotic cells at 1 uM after 8 hrs by annexin-V FITC/propidium iodide staining based flow cytometric analysis relative to control; format: functional; method in brief: as §1
[19] = test system: MCF7; test: Induction of ERK/MAPK signal transduction pathway in human MCF7 cells assessed as increase in p53 expression; format: cell-based
[20] = species on record: Homo sapiens; test: Inhibition of PKA phosphorylation (unknown origin) after 5 to 60 mins by bioluminescence assay; method in brief: as §2
[21] = test system: HeLa; test: Induction of ROS generation in human HeLa cells at 5 uM after 4 to 8 hrs in presence of NAC by DCFH-DA staining-based fluorescence spectrophotometric analysis; format: functional, cell-based
Method in brief: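 DCFH-DA ROS: HeLa or MCF-7 cells at 2×10^6/well cultured 12 h, treated 4 or 8 h; t-BHP (10 μM) is the positive control. DCFH-DA 10 μM added for 10 min at 37 °C, cells washed twice with PBS. Fluorescence read at ex 485/em 520 nm. For the NAC arm, NAC (5 mM) is added to the medium before treatment.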

[22] = test system: MDA-MB-231; test: Cytotoxicity against human MDA-MB-231 cells assessed as reduction in cell viability after 4 hrs by MTT assay; format: functional, cell-based
Method in brief: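 MTT: 10,000–20,000 cells/well attached for 16 h, then washed twice with serum-free RPMI. Treated with 1–200 µM for 4 h, 3 parallel runs per concentration. MTT added for 2 h; medium partly removed and isopropanol added. A590 read. Viability = (A treated − A doxorubicin)/(A medium − A doxorubicin)×100. Mean of three experiments, triplicate wells each.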

Structure (SMILES): Cn1cc(/C=N\NC(=O)c2cn(C)c3ccc(Br)cc23)c2ccccc21
- viability at 1 µM [1]: 93.4%
- inhibition [2]: Active
- Activity [3]: Active
- viability at 1 µM [4]: 68.8%
- Activity [5]: Active
- Activity [6]: 58.43%
- Activity [7]: inactive
- Activity [8]: Active
- Activity [9]: inactive
- Activity [10]: inactive
- Activity [11]: inactive
- Activity [12]: Active
- Activity [13]: 18.42%
- Activity [14]: 35.72%
- Activity [15]: inactive
- viability at 1 µM [16]: 40.5%
- Activity [17]: Active
- Activity [18]: 0.57%
- Activity [19]: Active
- inhibition [20]: Dose-dependent effect
- Activity [21]: inactive
- Activity [22]: Dose-dependent effect
- pIC50 ([22]; MDA-MB-231, 4 h): 5.26
